Activity calls are given as the source filed them. No cut-off for these calls is given here.
Tests used:
[1] = system: L5178Y; experiment: Inhibition of P-glycoprotein expressed in mouse L5178Y cells measured by rhodamine 123 uptake assessed as fluorescence activity ratio relative to wild type mouse L5178 cells at 1 uM; assay type: cell-based
In short: (§1)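 Mouse T lymphoma parental L5178 and P-gp-expressing L5178Y cells at 2 × 10^6 cells/mL in serum-free McCoy's 5A medium. Compound added from DMSO stock, 10 min at rt. Rhodamine 123 then added (final 5.2 µM), 20 min at 37 °C. Two PBS washes, 1 × 10^4 cells read by flow cytometry. Ratio = subline/parental fluorescence, each corrected to its untreated control.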

[2] = system: L5178Y; experiment: Inhibition of P-glycoprotein expressed in mouse L5178Y cells measured by rhodamine 123 uptake assessed as fluorescence activity ratio relative to wild type mouse L5178 cells at 10 uM; assay type: cell-based; in short: as §1
[3] = organism: Homo sapiens; experiment: Induction of p-glycoprotein expression in human EPG 85-257 cells after 72 hrs by Western blot analysis; assay type: functional, cell-based
In short: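 Gastric carcinoma cells seeded at 5 × 10^5 cells/well and cultured 72 h with compound. Cells washed twice, proteins extracted with Triton X-100 and denatured 10 min at 95 °C. Protein quantified by amido black at 630 nm. 20 µg run on SDS-PAGE (4% stacking/6% resolving) and blotted. Probed with C219 (1:100) and peroxidase anti-mouse IgG (1:10000), chemiluminescence read-out. Anti-actin (1:50000) as loading control.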

Compound	Ratio [1]	Ratio [2]	Activity [3]
COc1ccc(CN2C3[C@]4(CO)C5N(Cc6ccc(OC)cc6)C6[C@](CO)(C2[C@@]6(CO)[C@@H](c2ccccc2)[C@@]35CO)[C@H]4c2ccccc2)cc1	3.5	13	–
OC[C@]12C3N(Cc4cccc(OCc5ccccc5)c4)C4[C@](CO)(C5N(Cc6cccc(OCc7ccccc7)c6)C1[C@]3(CO)[C@@H](c1ccccc1)[C@@]45CO)[C@@H]2c1ccccc1	117	205	–
OC[C@]12C3N(Cc4ccc(OCc5ccccc5)cc4)C4[C@](CO)(C5N(Cc6ccc(OCc7ccccc7)cc6)C1[C@]3(CO)[C@H](c1ccccc1)[C@@]45CO)[C@H]2c1ccccc1	2.3	28	–
COc1ccc(CCN(C)CCCC(C#N)(c2ccc(OC)c(OC)c2)C(C)C)cc1OC (configuration not stated)	2.1	4.1	–
COc1ccc([C@H]2[C@@]3(CO)C4N(Cc5ccccc5)C5[C@]2(CO)C2N(Cc6ccccc6)C3[C@]4(CO)[C@H](c3ccc(OC)cc3)[C@@]52CO)cc1	4.3	57	inactive
OC[C@]12C3N(Cc4ccccc4)C4[C@](CO)(C5N(Cc6ccccc6)C1[C@]3(CO)[C@H](c1cccc(OCc3ccccc3)c1)[C@@]45CO)[C@H]2c1cccc(OCc2ccccc2)c1	65	125	–
OC[C@]12C3N(Cc4ccccc4)C4[C@](CO)(C5N(Cc6ccccc6)C1[C@]3(CO)[C@H](c1ccc(OCc3ccccc3)cc1)[C@@]45CO)[C@H]2c1ccc(OCc2ccccc2)cc1	3.3	47	–
OC[C@]12C3N(Cc4ccccc4)C4[C@](CO)(C5N(Cc6ccccc6)C1[C@]3(CO)[C@@H](c1ccccc1)[C@@]45CO)[C@@H]2c1ccccc1	4.1	29	–
